Published values pooled from the literature.
Each line is one published result; the experiments were not run side by side.

SMILES	tested on	test	test system	conditions	measurement	value
CNC(C)(C)COCC(=O)N1CCC[C@H](C(=O)NCc2nc(-c3ccc(C(F)(F)F)cc3)cs2)C1	–	–	Caco-2	–	efflux ratio	180
O=C(Nc1ccc(Cl)cc1)Nc1cccc(-c2cn(Cc3ccc(Cl)cc3)nn2)c1	L02	cell growth or viability, CCK-8	–	50 µM, 72 h	viability	102%
COc1ccc(NC(=O)Nc2ccc(-c3cn(Cc4ccc(Br)cc4)nn3)cc2)cc1	L02	cell growth or viability, CCK-8	–	50 µM, 72 h	viability	91.1%
O=C(NCc1cn(Cc2cccc(Cl)c2)nn1)Nc1ccc(Cl)cc1	L02	cell growth or viability, CCK-8	–	50 µM, 72 h	viability	100%
CC(C)n1c(C2CCNCC2)nc2c([N+](=O)[O-])c(Br)c(Br)cc21	–	–	human, plasma	oral, 100 mg, patients	Cmax	73.2 ng/mL
Cc1ccccc1Cn1cc(-c2cccc(NC(=O)Nc3ccc(F)cc3)c2)nn1	L02	cell growth or viability, CCK-8	–	50 µM, 72 h	viability	103%
O=C(COc1ccc(Cl)cc1)NC12CC(c3nnc([C@H]4C[C@@H](OC(F)(F)F)C4)o3)(C1)C2	–	–	human, plasma	oral, 100 mg, multiple doses, once daily, steady state, healthy volunteers	Cmax	5.39 µM
O=C(Nc1ccc(-c2cn(Cc3ccc(Cl)cc3)nn2)cc1)Nc1ccccc1Br	L02	cell growth or viability, CCK-8	–	50 µM, 72 h	viability	113%
COc1ccc(NC(=O)Nc2ccc(-c3cn(Cc4cccc(Cl)c4)nn3)cc2)cc1	L02	cell growth or viability, CCK-8	–	50 µM, 72 h	viability	114%
COc1ccc2c(c1)CN(C(=O)CCN1CCC(Cc3ccccc3)CC1)CC[S@@+]2[O-]	–	–	male human, plasma	intravenous, 0.05 mg/kg, healthy volunteers	Cmax	130 ng/mL
O=C(Nc1ccc(Cl)cc1)Nc1cccc(-c2cn(Cc3cccc(Cl)c3)nn2)c1	L02	cell growth or viability, CCK-8	–	50 µM, 72 h	viability	71.8%
COc1ccc(-c2c(Nc3ccccn3)[nH]c3c(C4=CCCCC4)c(-c4ccccc4)nn3c2=O)cc1	–	–	human, plasma	oral, 150 mg once daily, multiple doses, patients	Cmax	4960 ng/mL
